A selection: hits, their analogues and other compounds. The true share with any hit is near 2.1%.
BaF3 tox – parental Ba/F3 cell viability inhibition, counter-screen for JAK2V617F inhibitor project, murine pro-B, CellTiter-Glo luminescence | CellTiter-Glo ATP luminescence | inhibition, % at 5.6 µM | hit rate 1.1% among 220,000;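 active means inhibition above a per-campaign cutoff, the mean inhibition of all tested compounds plus 3 SD, cut at about 27% in these data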
b-catenin transl – modulators of beta-catenin nuclear translocation, primary screen, imaging, HeLa cells, immunofluorescence, high-content. nuclear translocation activity, % at 5 µM. hit rate 0.3% among 190,000. AID 1665, 2009;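 active means nuclear translocation activity above 50% at 5 µM, with a well cell count of 50 or more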;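 further: per-cell ratio of nuclear to cytoplasmic median beta-catenin stain intensity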
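Test system: human HeLa cell line; Doses: 5 µM primary, 0.02–20 µM confirmation; Incubation: 24 h compound exposure, 37°C; Detection: beta-catenin immunofluorescence imaging with DAPI; Read-out: beta-catenin nuclear/cytoplasmic ratio, % activation.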
Ba/F3 V617F tox – reduced viability of JAK2V617F-dependent Ba/F3 cells, primary screen, JAK2V617F inhibitor project, cell-based, Ba/F3 EpoR-JAK2V617F, luminescence | ATP luminescence | inhibition, % at 5.6 µM | hit rate 1.1% among 220,000 | AID 1446, 2008;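 active means inhibition above the campaign mean plus 3 SD over all tested compounds, cut at about 24% in these data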;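 further: cytokine-independent growth of Ba/F3 cells driven by EpoR plus mutant JAK2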
MT stabilizer – microtubule stabilizers in HeLa cells, primary screen, imaging, high-content imaging | HeLa tubulin immunostaining HCS, 24 h; share of cells brighter than vehicle mean+2SD | % tubulin-high responders, % at 10 µM | hit rate 0.83% among 200,000;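 active means plate Z-score above 3 for both tubulin-high and condensed-nucleus cell shares, with cell loss under 80%, at 10 µM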;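 further: anti alpha tubulin signal scored within the nucleus-defined area of each cell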
IEC-6 cytotox – cytotoxicity in IEC-6 intestinal epithelial cells, primary screen, cytotoxicity control for KLF5 inhibitor project, cell-based, luminescence | IEC-6 cytotoxicity, luminescence viability | inhibition, % at 5 µM | hit rate 0.78% among 290,000
KLF5 inh – KLF5 expression inhibitors, primary screen, DLD-1 cells, luminescence; hit rate 0.23% among 290,000; DLD-1 KLF5 promoter-luciferase reporter; inhibition, % at 5 µM; AID 1700, 2009;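 active means inhibition above a per-plate limit of that plate's mean compound inhibition plus 3 SD, cut at about 60% in these data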;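 further: higher means less KLF5 promoter-driven luciferase light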
IEC-6 cytotox cf – cytotoxic compounds in IEC-6 epithelial cells, confirmation, cytotoxicity control, cell-based, luminescence | shares compounds with IEC-6 cytotox | IEC-6 rat intestinal epithelial viability | inhibition, % at 5 µM | hit rate 63% among 1,900
Large screens that a line does not name were inactive (follow-up assays come after a bar, where shown). Unless noted, no stated cut-off is given here; in the data, active means inhibition above about 22%; inactive means the rest.

O=C(CC1CC2CCC1C2)Nc1nc(-c2ccccn2)cs1 (configuration not stated)	IEC-6 cytotox 28.7 | IEC-6 cytotox cf inactive
S=c1nc[nH]c2nc[nH]c12	IEC-6 cytotox 83 (no result: BaF3 tox, b-catenin transl, Ba/F3 V617F tox, MT stabilizer) | IEC-6 cytotox cf 69
Cc1cc(N2CCOCC2)ccc1/C=C1\NC(=O)N(Cc2ccccc2)C1=O	none
Cc1cc(/C=N/NC(N)=S)c(O)c(/C=N/NC(N)=S)c1	IEC-6 cytotox 90 (no result: MT stabilizer) | IEC-6 cytotox cf inactive
COc1ccccc1NS(=O)(=O)c1ccc(-c2cc(C)no2)s1	IEC-6 cytotox 40 (no result: BaF3 tox, b-catenin transl, Ba/F3 V617F tox, MT stabilizer) | IEC-6 cytotox cf inactive
COc1cccc2sc(Nc3nc(-c4ccccn4)cs3)nc12	BaF3 tox 52.6, Ba/F3 V617F tox 50.8, IEC-6 cytotox 89.3 | IEC-6 cytotox cf 96.3
COc1ccccc1CNS(=O)(=O)c1ccc(-c2cc(C)no2)cc1	IEC-6 cytotox 79 (no result: BaF3 tox, b-catenin transl, Ba/F3 V617F tox, MT stabilizer) | IEC-6 cytotox cf 53
Cc1cccc(/C=C(\c2nc3ccccc3[nH]2)S(=O)(=O)c2ccccc2)c1	IEC-6 cytotox 25.2 | IEC-6 cytotox cf 31.6
COc1ccc(N2CCN(Cc3nc4ccccc4n3C)CC2)cc1	none
COc1ccc(/C=C2\CCc3ccccc3C2=O)cc1O	IEC-6 cytotox 27.9 (no result: BaF3 tox, b-catenin transl, Ba/F3 V617F tox, MT stabilizer) | IEC-6 cytotox cf inactive
CCOc1ccccc1N1CC(O)=C(c2nc3ccccc3s2)C1=N	BaF3 tox 77.3, Ba/F3 V617F tox 82.5, MT stabilizer 28.3, IEC-6 cytotox 55.5 | IEC-6 cytotox cf 59.7
Cc1sc(NC(=S)NC(=O)CCc2ccccc2)c(C(N)=O)c1C	BaF3 tox 75, Ba/F3 V617F tox 75, IEC-6 cytotox 27 | IEC-6 cytotox cf 71
Cc1ccc(NC(=O)CCc2c[nH]c3ccccc23)nc1	IEC-6 cytotox 70.1 (no result: BaF3 tox, b-catenin transl, Ba/F3 V617F tox, MT stabilizer) | IEC-6 cytotox cf 42.0
Cc1ccc(Nc2cc(C)nn2-c2nc(C)cc(=O)[nH]2)cc1	BaF3 tox 98, Ba/F3 V617F tox 100, IEC-6 cytotox 101 | IEC-6 cytotox cf 101
CCOC(=O)c1ccc(NC(=S)N2CCN(C(=O)C3CCCO3)CC2)cc1 (configuration not stated)	IEC-6 cytotox 28.6 (no result: BaF3 tox, b-catenin transl, Ba/F3 V617F tox, MT stabilizer) | IEC-6 cytotox cf inactive
COC(=O)c1cc(OC)c(OC)cc1NC(=O)c1cc(OC)cc(OC)c1	none
O=C(Cn1nc(C(F)F)cc1C(F)F)N/N=C/c1ccc2c(c1)OCO2	none (no result: b-catenin transl)
NNC(=O)c1cc2ccccc2[nH]1	IEC-6 cytotox 32 | IEC-6 cytotox cf inactive
COc1ccc(Cn2c(C3CC3)nc3ccc(NC(C)=O)cc3c2=O)cc1	none
CCOC(=O)c1sc(N)c(C(=O)Nc2ccccc2OC)c1C	BaF3 tox 35.9, b-catenin transl 80.1, Ba/F3 V617F tox 39.6, MT stabilizer 22.1, IEC-6 cytotox 37.8 | IEC-6 cytotox cf 46.4
c1csc(-c2nc3c4ccccc4c4ccccc4c3[nH]2)c1	IEC-6 cytotox 24.2 (no result: b-catenin transl) | IEC-6 cytotox cf 23.1
O=C1c2ccccc2C(=O)N1CC(O)COCc1ccccc1 (configuration not stated)	none
COc1cccc(C2=NOC(C(=O)NCc3ccc(F)cc3)C2)c1 (configuration not stated)	none
Cc1cc(C)c(S(=O)(=O)/N=C2\C=C(Nc3ccc(C(=O)O)cc3)C(=O)c3ccccc32)c(C)c1	none (no result: BaF3 tox, b-catenin transl, Ba/F3 V617F tox, MT stabilizer)
CC[n+]1ccc(C)c2cc(P(=O)(c3ccccc3)c3ccccc3)ccc21	none
CC(=O)CSc1nnc2c3ccccc3nc(C(C)(C)C)n12	none
O=C(N/N=C/c1ccc2c(c1)OCO2)c1cccc2ccccc12	IEC-6 cytotox 28.0 (no result: BaF3 tox, b-catenin transl, Ba/F3 V617F tox, MT stabilizer) | IEC-6 cytotox cf 25.3
C=CCn1c(C)cc(C(=O)Cn2ncc(Cl)c(Cl)c2=O)c1C	IEC-6 cytotox 48 | IEC-6 cytotox cf inactive
O=C(Nc1nc(-c2ccccn2)cs1)c1ccc(Br)s1	IEC-6 cytotox 30.1 | IEC-6 cytotox cf 69.8
COc1ccc(/C=N/NC(=O)c2cccc([N+](=O)[O-])c2)cc1OC(=O)c1ccc(C)cc1	none
CCCC(C)c1nc(C(N)=O)c2[nH]c(=O)n(-c3ccc(OC)c(OC)c3)c2n1 (configuration not stated)	none (no result: BaF3 tox, b-catenin transl, Ba/F3 V617F tox, MT stabilizer)
Nc1nc(-c2cccnc2)nn1C(=O)c1ccccc1Cl	IEC-6 cytotox 36.1 | IEC-6 cytotox cf inactive
CCOC(=O)/C=C1/N(C)c2ccccc2C1(C)C	none (no result: MT stabilizer)
CSCC(O)Cn1ncc2ccccc2c1=O (configuration not stated)	none (no result: MT stabilizer)
O=C(c1ccc([N+](=O)[O-])o1)N1CCc2ccccc21	IEC-6 cytotox 30 (no result: BaF3 tox, b-catenin transl, Ba/F3 V617F tox, MT stabilizer) | IEC-6 cytotox cf inactive
CCCCCN=Cc1c(C)[nH]n(-c2nc3ccccc3s2)c1=O	BaF3 tox 45.9, Ba/F3 V617F tox 48.4, IEC-6 cytotox 45.2 | IEC-6 cytotox cf 51.0
CC(Oc1ccc(Cl)cc1)C(=O)NNC(=S)NC(=O)c1ccco1 (configuration not stated)	none (no result: b-catenin transl)
CC(C)CCSc1nc2ccccc2[nH]1	none
CC(C)(C)c1ccc(C(=O)CCCSC2=C(C#N)C(c3ccco3)C3=C(CCCC3=O)N2)cc1 (configuration not stated)	none
CN(C)CCCNC(=O)c1ccccn1	none (no result: b-catenin transl)
CCCCN(C)CCNC(=O)c1cc2c(-c3cccc(OC)c3)nn(C)c2s1	none (no result: BaF3 tox, b-catenin transl, Ba/F3 V617F tox, MT stabilizer)
CCc1ccc(NC(=O)C(NS(=O)(=O)c2ccc3c(c2)CCN3C(C)=O)C(C)C)cc1 (configuration not stated)	none (no result: BaF3 tox, b-catenin transl, Ba/F3 V617F tox, MT stabilizer)
CCOc1ccccc1C(=O)Nc1ccc2c(c1)C(=O)NC2=O	none (no result: BaF3 tox, b-catenin transl, Ba/F3 V617F tox, MT stabilizer)
CCOc1ccc(S(=O)(=O)N2CCN=C2c2ccccc2)cc1	IEC-6 cytotox 26 (no result: BaF3 tox, b-catenin transl, Ba/F3 V617F tox, MT stabilizer) | IEC-6 cytotox cf 23
